In brackets after ≈: the same amount, converted by molar mass.
Columns and labels:
Staphylococcus aureus [1] = experiment: Antibacterial activity against Staphylococcus aureus ATCC 25923 after 24 hrs by NCCLS two fold broth microdilution method; assay type: functional; details: ATCC 25923, 24 h
In short: (§1)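 Two-fold serial broth microdilution in 96-well plates following NCCLS. Compounds were dissolved in DMSO as stocks, then diluted in Mueller–Hinton broth to final concentrations of 0.5–512 µg/mL. Plates were inoculated and incubated at 37 °C for 24 h, with growth read visually and spectrophotometrically. MIC was taken as the lowest concentration giving complete growth inhibition. Run in triplicate, with a DMSO-plus-inoculum solvent control.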

Staphylococcus aureus [2] = experiment: Antibacterial activity against methicillin-resistant Staphylococcus aureus N315 after 24 hrs by NCCLS two fold broth microdilution method; assay type: functional; details: N315, 24 h
In short: (§2)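 Two-fold serial broth microdilution per NCCLS. Chloromycin and norfloxacin as reference drugs; DMSO with inoculum, no drug, as solvent control. Incubation 37 °C for 24 h. Growth read visually and spectrophotometrically. MIC is the lowest concentration completely inhibiting growth; triplicate.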

Bacillus subtilis = experiment: Antibacterial activity against Bacillus subtilis ATCC 21216 after 24 hrs by NCCLS two fold broth microdilution method; assay type: functional; details: ATCC 21216, 24 h; in short: as §1
Micrococcus luteus = experiment: Antibacterial activity against Micrococcus luteus ATCC 4698 after 24 hrs by NCCLS two fold broth microdilution method; assay type: functional; details: NCTC 2665, 24 h; in short: as §1
Bacillus = experiment: Antibacterial activity against Bacillus proteus ATCC 13315 after 24 hrs by NCCLS two fold broth microdilution method; assay type: functional; details: ATCC 13315, 24 h; in short: as §1
Escherichia coli = experiment: Antibacterial activity against Escherichia coli ATCC 8099 after 24 hrs by NCCLS two fold broth microdilution method; assay type: functional; details: ATCC 8099, 24 h
In short: as §1, with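 “NCCLS.” for “NCCLS. Compounds were dissolved in DMSO as stocks, then diluted in Mueller–Hinton broth to final concentrations of 0.5–512 µg/mL.”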

Pseudomonas aeruginosa = experiment: Antibacterial activity against Pseudomonas aeruginosa ATCC 27853 after 24 hrs by NCCLS two fold broth microdilution method; assay type: functional; details: ATCC 27853, 24 h
In short: as §1, with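 “NCCLS.” for “NCCLS. Compounds were dissolved in DMSO as stocks, then diluted in Mueller–Hinton broth to final concentrations of 0.5–512 µg/mL.”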

Salmonella typhi = experiment: Antibacterial activity against Bacillus typhi after 24 hrs by NCCLS two fold broth microdilution method; assay type: functional, Salmonella enterica subsp. enterica serovar Typhi; details: Salmonella enterica
In short: as §2, with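 “NCCLS. DMSO stocks diluted in Mueller–Hinton broth to 512, 256, 128, 64, 32, 16, 8, 4, 2, 1, 0.5 µg/mL.” for “NCCLS.”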

Candida albicans = experiment: Antifungal activity against Candida albicans ATCC 76615 after 24 hrs by NCCLS two fold broth microdilution method; assay type: functional; details: ATCC 76615, 24 h
In short: (§3)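 Two-fold serial microdilution following NCCLS. A spore suspension in sterile distilled water was prepared from one-day-old cultures grown on Sabouraud agar and adjusted to a final 1–5 × 10^3 spores/mL. DMSO stocks were diluted in RPMI 1640 to eleven concentrations (0.5–512 µg/mL), inoculated and held at 35 °C for 24 h. Growth was read visually and spectrophotometrically, MIC was the lowest concentration with complete inhibition, and runs were in triplicate.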

Pichia norvegensis = experiment: Antifungal activity against Candida mycoderma after 24 hrs by NCCLS two fold broth microdilution method; assay type: functional
Cyberlindnera jadinii = experiment: Antifungal activity against Candida utilis after 24 hrs by NCCLS two fold broth microdilution method; assay type: functional; details: Williopsis jadinii; in short: as §3
Saccharomyces cerevisiae = experiment: Antifungal activity against Saccharomyces cerevisiae after 24 hrs by NCCLS two fold broth microdilution method; assay type: functional; in short: as §3
Aspergillus flavus = experiment: Antifungal activity against Aspergillus flavus after 24 hrs by NCCLS two fold broth microdilution method; assay type: functional; in short: as §3

CC(=O)Nc1ccc(S(=O)(=O)Cc2nc3ccccc3n2Cc2cccc(F)c2)cc1
MIC (Staphylococcus aureus [1]): 512 µg/mL (≈ 1170 µM)
MIC (Staphylococcus aureus [2]): 256 µg/mL (≈ 585 µM)
MIC (Bacillus subtilis): 512 µg/mL (≈ 1170 µM)
MIC (Micrococcus luteus): 512 µg/mL (≈ 1170 µM)
MIC (Bacillus): 256 µg/mL (≈ 585 µM)
MIC (Escherichia coli): 128 µg/mL (≈ 293 µM)
MIC (Pseudomonas aeruginosa): 256 µg/mL (≈ 585 µM)
MIC (Salmonella typhi): 128 µg/mL (≈ 293 µM)
MIC (Candida albicans): 256 µg/mL (≈ 585 µM)
MIC (Pichia norvegensis): 512 µg/mL (≈ 1170 µM)
MIC (Cyberlindnera jadinii): 512 µg/mL (≈ 1170 µM)
MIC (Saccharomyces cerevisiae): 32 µg/mL (≈ 73.1 µM)
MIC (Aspergillus flavus): 256 µg/mL (≈ 585 µM)

CCCCCCn1c(CS(=O)(=O)c2ccc(N)cc2)nc2ccccc21
MIC (Staphylococcus aureus [1]): 128 µg/mL (≈ 345 µM)
MIC (Staphylococcus aureus [2]): 512 µg/mL (≈ 1380 µM)
MIC (Bacillus subtilis): 512 µg/mL (≈ 1380 µM)
MIC (Micrococcus luteus): 512 µg/mL (≈ 1380 µM)
MIC (Bacillus): 256 µg/mL (≈ 689 µM)
MIC (Escherichia coli): 512 µg/mL (≈ 1380 µM)
MIC (Pseudomonas aeruginosa): 128 µg/mL (≈ 345 µM)
MIC (Salmonella typhi): 512 µg/mL (≈ 1380 µM)
MIC (Candida albicans): 512 µg/mL (≈ 1380 µM)
MIC (Pichia norvegensis): 512 µg/mL (≈ 1380 µM)
MIC (Cyberlindnera jadinii): 512 µg/mL (≈ 1380 µM)
MIC (Saccharomyces cerevisiae): 512 µg/mL (≈ 1380 µM)
MIC (Aspergillus flavus): 512 µg/mL (≈ 1380 µM)

CCCCCn1c(CS(=O)(=O)c2ccc(NC(C)=O)cc2)nc2ccccc21
MIC (Staphylococcus aureus [1]): 32 µg/mL (≈ 80.1 µM)
MIC (Staphylococcus aureus [2]): 128 µg/mL (≈ 320 µM)
MIC (Bacillus subtilis): 64 µg/mL (≈ 160 µM)
MIC (Micrococcus luteus): 32 µg/mL (≈ 80.1 µM)
MIC (Bacillus): 256 µg/mL (≈ 641 µM)
MIC (Escherichia coli): 256 µg/mL (≈ 641 µM)
MIC (Pseudomonas aeruginosa): 4 µg/mL (≈ 10 µM)
MIC (Salmonella typhi): 32 µg/mL (≈ 80.1 µM)
MIC (Candida albicans): 256 µg/mL (≈ 641 µM)
MIC (Pichia norvegensis): 16 µg/mL (≈ 40 µM)
MIC (Cyberlindnera jadinii): 32 µg/mL (≈ 80.1 µM)
MIC (Saccharomyces cerevisiae): 64 µg/mL (≈ 160 µM)
MIC (Aspergillus flavus): 32 µg/mL (≈ 80.1 µM)

CCCCCCCCn1c(CS(=O)(=O)c2ccc(N)cc2)nc2ccccc21
MIC (Staphylococcus aureus [1]): 512 µg/mL (≈ 1280 µM)
MIC (Staphylococcus aureus [2]): 512 µg/mL (≈ 1280 µM)
MIC (Bacillus subtilis): 512 µg/mL (≈ 1280 µM)
MIC (Micrococcus luteus): 512 µg/mL (≈ 1280 µM)
MIC (Bacillus): 512 µg/mL (≈ 1280 µM)
MIC (Escherichia coli): 512 µg/mL (≈ 1280 µM)
MIC (Pseudomonas aeruginosa): 512 µg/mL (≈ 1280 µM)
MIC (Salmonella typhi): 512 µg/mL (≈ 1280 µM)
MIC (Candida albicans): 64 µg/mL (≈ 160 µM)
MIC (Pichia norvegensis): 256 µg/mL (≈ 641 µM)
MIC (Cyberlindnera jadinii): 512 µg/mL (≈ 1280 µM)
MIC (Saccharomyces cerevisiae): 512 µg/mL (≈ 1280 µM)
MIC (Aspergillus flavus): 512 µg/mL (≈ 1280 µM)

CCCCCCCCCCn1c(CS(=O)(=O)c2ccc(NC(C)=O)cc2)nc2ccccc21
MIC (Staphylococcus aureus [1]): 512 µg/mL (≈ 1090 µM)
MIC (Staphylococcus aureus [2]): 512 µg/mL (≈ 1090 µM)
MIC (Bacillus subtilis): 512 µg/mL (≈ 1090 µM)
MIC (Micrococcus luteus): 512 µg/mL (≈ 1090 µM)
MIC (Bacillus): 512 µg/mL (≈ 1090 µM)
MIC (Escherichia coli): 512 µg/mL (≈ 1090 µM)
MIC (Pseudomonas aeruginosa): 512 µg/mL (≈ 1090 µM)
MIC (Salmonella typhi): 512 µg/mL (≈ 1090 µM)
MIC (Candida albicans): 512 µg/mL (≈ 1090 µM)
MIC (Pichia norvegensis): 512 µg/mL (≈ 1090 µM)
MIC (Cyberlindnera jadinii): 16 µg/mL (≈ 34.1 µM)
MIC (Saccharomyces cerevisiae): 512 µg/mL (≈ 1090 µM)
MIC (Aspergillus flavus): 512 µg/mL (≈ 1090 µM)

CC(=O)Nc1ccc(S(=O)(=O)Cc2nc3ccccc3[nH]2)cc1
MIC (Staphylococcus aureus [1]): 32 µg/mL (≈ 97.2 µM)
MIC (Staphylococcus aureus [2]): 128 µg/mL (≈ 389 µM)
MIC (Bacillus subtilis): 32 µg/mL (≈ 97.2 µM)
MIC (Micrococcus luteus): 128 µg/mL (≈ 389 µM)
MIC (Bacillus): 64 µg/mL (≈ 194 µM)
MIC (Escherichia coli): 64 µg/mL (≈ 194 µM)
MIC (Pseudomonas aeruginosa): 32 µg/mL (≈ 97.2 µM)
MIC (Salmonella typhi): 128 µg/mL (≈ 389 µM)
MIC (Candida albicans): 32 µg/mL (≈ 97.2 µM)
MIC (Pichia norvegensis): 64 µg/mL (≈ 194 µM)
MIC (Cyberlindnera jadinii): 16 µg/mL (≈ 48.6 µM)
MIC (Saccharomyces cerevisiae): 32 µg/mL (≈ 97.2 µM)
MIC (Aspergillus flavus): 128 µg/mL (≈ 389 µM)

CCCCCCCn1c(CS(=O)(=O)c2ccc(NC(C)=O)cc2)nc2ccccc21
MIC (Staphylococcus aureus [1]): 8 µg/mL (≈ 18.7 µM)
MIC (Staphylococcus aureus [2]): 512 µg/mL (≈ 1200 µM)
MIC (Bacillus subtilis): 256 µg/mL (≈ 599 µM)
MIC (Micrococcus luteus): 512 µg/mL (≈ 1200 µM)
MIC (Bacillus): 256 µg/mL (≈ 599 µM)
MIC (Escherichia coli): 64 µg/mL (≈ 150 µM)
MIC (Pseudomonas aeruginosa): 512 µg/mL (≈ 1200 µM)
MIC (Salmonella typhi): 512 µg/mL (≈ 1200 µM)
MIC (Candida albicans): 512 µg/mL (≈ 1200 µM)
MIC (Pichia norvegensis): 512 µg/mL (≈ 1200 µM)
MIC (Cyberlindnera jadinii): 128 µg/mL (≈ 299 µM)
MIC (Saccharomyces cerevisiae): 512 µg/mL (≈ 1200 µM)
MIC (Aspergillus flavus): 256 µg/mL (≈ 599 µM)

CCCCCCCCn1c(CS(=O)(=O)c2ccc(NC(C)=O)cc2)nc2ccccc21
MIC (Staphylococcus aureus [1]): 64 µg/mL (≈ 145 µM)
MIC (Staphylococcus aureus [2]): 512 µg/mL (≈ 1160 µM)
MIC (Bacillus subtilis): 128 µg/mL (≈ 290 µM)
MIC (Micrococcus luteus): 256 µg/mL (≈ 580 µM)
MIC (Bacillus): 256 µg/mL (≈ 580 µM)
MIC (Escherichia coli): 512 µg/mL (≈ 1160 µM)
MIC (Pseudomonas aeruginosa): 256 µg/mL (≈ 580 µM)
MIC (Salmonella typhi): 512 µg/mL (≈ 1160 µM)
MIC (Candida albicans): 512 µg/mL (≈ 1160 µM)
MIC (Pichia norvegensis): 512 µg/mL (≈ 1160 µM)
MIC (Cyberlindnera jadinii): 512 µg/mL (≈ 1160 µM)
MIC (Saccharomyces cerevisiae): 8 µg/mL (≈ 18.1 µM)
MIC (Aspergillus flavus): 512 µg/mL (≈ 1160 µM)

CCCn1c(CS(=O)(=O)c2ccc(N)cc2)nc2ccccc21
MIC (Staphylococcus aureus [1]): 256 µg/mL (≈ 777 µM)
MIC (Staphylococcus aureus [2]): 128 µg/mL (≈ 389 µM)
MIC (Bacillus subtilis): 32 µg/mL (≈ 97.1 µM)
MIC (Micrococcus luteus): 256 µg/mL (≈ 777 µM)
MIC (Bacillus): 256 µg/mL (≈ 777 µM)
MIC (Escherichia coli): 64 µg/mL (≈ 194 µM)
MIC (Pseudomonas aeruginosa): 256 µg/mL (≈ 777 µM)
MIC (Salmonella typhi): 32 µg/mL (≈ 97.1 µM)
MIC (Candida albicans): 64 µg/mL (≈ 194 µM)
MIC (Pichia norvegensis): 4 µg/mL (≈ 12.1 µM)
MIC (Cyberlindnera jadinii): 64 µg/mL (≈ 194 µM)
MIC (Saccharomyces cerevisiae): 32 µg/mL (≈ 97.1 µM)
MIC (Aspergillus flavus): 8 µg/mL (≈ 24.3 µM)

O=C(N[C@H](CO)[C@H](O)c1ccc([N+](=O)[O-])cc1)C(Cl)Cl [CHLORAMPHENICOL]
MIC (Staphylococcus aureus [1]): 8 µg/mL (≈ 24.8 µM)
MIC (Bacillus subtilis): 32 µg/mL (≈ 99 µM)
MIC (Micrococcus luteus): 8 µg/mL (≈ 24.8 µM)
MIC (Bacillus): 32 µg/mL (≈ 99 µM)
MIC (Salmonella typhi): 32 µg/mL (≈ 99 µM)

From ChEMBL document CHEMBL4138085, “Design, synthesis and antimicrobial evaluation of novel benzimidazole-incorporated sulfonamide analogues” (Eur J Med Chem, 2017)
